# Data published in ChEMBL document CHEMBL2417446, “Atropisomeric 4-phenyl-4H-1,2,4-triazoles as selective glycine transporter 1 inhibitors” (J Med Chem, 2013).
# Key:
# [1] = target: T1, Sodium- and chloride-dependent glycine transporter 1 (Rattus norvegicus, UniProt P28572); assay: Displacement of [3H]glycine from GlyT1 in rat C6 glioma cells incubated for 30 mins prior to substrate addition measured after 10 mins by scintillation counting analysis; assay type: cell-based
# T1 sequence (P28572 whole entry): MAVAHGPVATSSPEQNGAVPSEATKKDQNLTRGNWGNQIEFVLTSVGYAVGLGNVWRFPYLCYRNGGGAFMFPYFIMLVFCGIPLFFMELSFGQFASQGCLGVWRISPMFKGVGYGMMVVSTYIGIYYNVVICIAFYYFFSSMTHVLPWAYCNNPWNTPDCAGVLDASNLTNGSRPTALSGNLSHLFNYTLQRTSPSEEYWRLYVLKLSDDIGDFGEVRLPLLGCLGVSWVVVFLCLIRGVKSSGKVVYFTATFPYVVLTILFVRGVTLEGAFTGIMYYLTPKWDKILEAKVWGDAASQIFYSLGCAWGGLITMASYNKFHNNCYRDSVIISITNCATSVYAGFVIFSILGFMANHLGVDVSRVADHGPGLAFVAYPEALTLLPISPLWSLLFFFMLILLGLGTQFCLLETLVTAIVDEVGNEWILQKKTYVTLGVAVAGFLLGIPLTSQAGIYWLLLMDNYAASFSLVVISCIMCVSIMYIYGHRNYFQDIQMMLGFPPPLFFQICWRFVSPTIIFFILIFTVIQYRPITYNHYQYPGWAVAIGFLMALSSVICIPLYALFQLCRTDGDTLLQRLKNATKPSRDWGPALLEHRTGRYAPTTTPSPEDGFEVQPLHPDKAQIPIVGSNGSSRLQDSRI
# [2] = Intrinsic clearance in ddY mouse liver microsomes by LC-MS/MS analysis; assay type: ADME, Microsome; settings: read-out: CLH
# In short: (§1)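 Liver microsome CLint was run in duplicate.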
# [3] = Lipophilicity, log D of the compound at pH 7.4; assay type: physicochemical; settings: buffer
# [4] = test system: MDR1; assay: (§2) Apparent permeability from apical to basolateral side in pig LLC-PK1 cells expressing MDR1 after 2 hrs by LC-MS/MS analysis; assay type: ADME, cell-based, Sus scrofa; settings: LLC-PK1
# In short: (§3)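 Transport in LLC-PK1 cells and in LLC-GA5-COL150 cells (LLC-PK1 transfected with human MDR1). Papp = amount transported divided by initial donor concentration. Efflux ratio compares the Papp of the two directions (BA/AB).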
# [5] = Intrinsic clearance in human liver microsomes after 30 mins by LC-MS/MS analysis; assay type: ADME, Microsome; settings: read-out: CLH; in short: as §1
# [6] = Aqueous solubility of the compound at pH 6.8 after 20 hrs by HPLC analysis; assay type: physicochemical; settings: buffer; for solubility at 20 h: pH 6.8; for solubility: pH 6.8, 20 h, 20 h
# [7] = AUC in cynomolgus monkey at 1 mg/kg, iv by LC/MS analysis; assay type: ADME, organism-based, Macaca fascicularis; design: dose 1 mg/kg, route intravenous; settings: plasma
# In short: (§4)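 Single dose given iv at 1 mg/kg or po at 3 mg/kg; each value is the mean of n = 3 measurements.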
# [8] = Cmax in cynomolgus monkey at 3 mg/kg, po by LC/MS analysis; assay type: ADME, organism-based, Macaca fascicularis; design: dose 3 mg/kg, route oral; settings: in vivo; in short: as §4
# [9] = Intrinsic clearance in cynomolgus monkey liver microsomes after 30 mins by LC-MS/MS analysis; assay type: ADME, Macaca fascicularis, Microsome; settings: read-out: CLH; in short: as §1
# [10] = AUC in cynomolgus monkey at 3 mg/kg, po by LC/MS analysis; assay type: ADME, organism-based, Macaca fascicularis; design: dose 3 mg/kg, route oral; settings: plasma; in short: as §4
# [11] = Cmax in ddY mouse at 3 mg/kg, po by LC/MS analysis; assay type: ADME, organism-based; design: dose 3 mg/kg, route oral; settings: in vivo; in short: as §4
# [12] = Half life in ddY mouse at 1 mg/kg, iv by LC/MS analysis; assay type: ADME, organism-based; design: dose 1 mg/kg, route intravenous; settings: in vivo; in short: as §4
# [13] = Plasma clearance in ddY mouse at 1 mg/kg, iv by LC/MS analysis; assay type: ADME, organism-based; design: dose 1 mg/kg, route intravenous; in short: as §4
# [14] = Half life in cynomolgus monkey at 1 mg/kg, iv by LC/MS analysis; assay type: ADME, organism-based, Macaca fascicularis; design: dose 1 mg/kg, route intravenous; settings: in vivo; in short: as §4
# [15] = AUC in ddY mouse at 3 mg/kg, po by LC/MS analysis; assay type: ADME, organism-based; design: dose 3 mg/kg, route oral; settings: plasma; in short: as §4
# [16] = Oral bioavailability in cynomolgus monkey at 3 mg/kg by LC/MS analysis; assay type: ADME, organism-based, Macaca fascicularis; settings: in vivo; in short: as §4
# [17] = test system: LLC-PK1; assay: as §2; assay type: ADME, cell-based, Sus scrofa; settings: llc-pk1, 2 h, 2 h; in short: as §3
# [18] = Volume of distribution at steady state in cynomolgus monkey at 1 mg/kg, iv by LC/MS analysis; assay type: ADME, organism-based, Macaca fascicularis; design: dose 1 mg/kg, route intravenous; settings: in vivo, read-out: Vdss
# In short: (§5)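 Single intravenous dose as a pharmacokinetic study, with each parameter reported as the mean of n = 3 measurements.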
# [19] = Volume of distribution at steady state in ddY mouse at 1 mg/kg, iv by LC/MS analysis; assay type: ADME, organism-based; design: dose 1 mg/kg, route intravenous; settings: in vivo, read-out: Vdss; in short: as §5
# [20] = Oral bioavailability in ddY mouse at 3 mg/kg by LC/MS analysis; assay type: ADME, organism-based; settings: in vivo; in short: as §4
# [21] = Plasma clearance in cynomolgus monkey at 1 mg/kg, iv by LC/MS analysis; assay type: ADME, organism-based, Macaca fascicularis; design: dose 1 mg/kg, route intravenous; in short: as §4
# [22] = AUC in ddY mouse at 1 mg/kg, iv by LC/MS analysis; assay type: ADME, organism-based; design: dose 1 mg/kg, route intravenous; settings: plasma; in short: as §4
# [23] = target: T2, Sodium- and chloride-dependent glycine transporter 2 (Rattus norvegicus, UniProt P58295); assay: Displacement of [3H]glycine from GlyT2 in Wistar rat brainstem cells after 10 mins by scintillation counting analysis; assay type: cell-based
# T2 sequence (P58295 whole entry): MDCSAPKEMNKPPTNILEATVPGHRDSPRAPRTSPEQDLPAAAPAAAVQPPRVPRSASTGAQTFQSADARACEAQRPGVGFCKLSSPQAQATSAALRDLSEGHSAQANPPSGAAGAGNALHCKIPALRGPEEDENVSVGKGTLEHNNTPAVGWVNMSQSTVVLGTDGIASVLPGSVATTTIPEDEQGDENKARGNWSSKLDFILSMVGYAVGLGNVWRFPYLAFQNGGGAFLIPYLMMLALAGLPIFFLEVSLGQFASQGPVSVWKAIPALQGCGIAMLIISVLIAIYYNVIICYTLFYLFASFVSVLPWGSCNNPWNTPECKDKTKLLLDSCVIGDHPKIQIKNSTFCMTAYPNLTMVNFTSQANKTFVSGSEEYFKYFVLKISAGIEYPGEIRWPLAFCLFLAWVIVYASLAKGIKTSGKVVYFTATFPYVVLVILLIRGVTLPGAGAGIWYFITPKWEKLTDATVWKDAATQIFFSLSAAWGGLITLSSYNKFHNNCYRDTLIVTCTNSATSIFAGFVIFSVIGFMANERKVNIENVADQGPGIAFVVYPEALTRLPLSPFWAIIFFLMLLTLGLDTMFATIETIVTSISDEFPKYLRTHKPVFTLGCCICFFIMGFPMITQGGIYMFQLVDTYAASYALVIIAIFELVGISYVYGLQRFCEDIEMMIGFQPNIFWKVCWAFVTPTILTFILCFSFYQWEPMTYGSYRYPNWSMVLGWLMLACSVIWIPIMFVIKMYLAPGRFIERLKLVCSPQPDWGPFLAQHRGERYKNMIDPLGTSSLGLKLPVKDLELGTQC
# [24] = target: T3, Sodium- and chloride-dependent glycine transporter 1 (Rattus norvegicus) (UniProt P28572); settings: C6 glioma, 10 uM
# T3 sequence (whole entry): T1 sequence (P28572 whole entry)
# [25] = Ratio of brain to plasma in ddY mouse at 1 mg/kg, iv by LC-MS analysis; assay type: ADME, organism-based; design: dose 1 mg/kg, route intravenous; settings: read-out: BPR
compound,measurement,setting,value
CCc1nnc(-c2ccc(-c3ccccc3)cc2)n1-c1cccc(Cl)c1C,IC50,[1],2.2 µM
Cc1nnc(-c2ccc(-c3cccnc3)cc2)n1-c1ccccc1F,IC50,[1],7 µM
CCc1nnc(-c2ccc(-c3ccccc3)cc2)n1-c1cccc(CC#N)c1C,IC50,[1],2.8 µM
CCc1nnc(-c2ccc(-c3ccccc3)cc2)n1-c1cccc(CN(C)C)c1C,IC50,[1],29 µM
CCc1nnc(-c2ccc(-c3ccccc3)cc2)n1-c1cccc2cnccc12,CLint scaled,[2],> 1000 mL/min/kg
same,logD,[3],4.1
same,Papp A→B at 2 h,[4],25.6 ×10⁻⁶ cm/s
same,CLint scaled,[5],374 mL/min/kg
same,solubility at 20 h,[6],5 µM
CCc1nnc(-c2ccc(-c3ccccc3)cc2)n1-c1cccc(C#N)c1C,CLint scaled,[2],> 1000 mL/min/kg
same,logD,[3],4.1
same,Papp A→B at 2 h,[4],27.5 ×10⁻⁶ cm/s
same,CLint scaled,[5],126 mL/min/kg
same,solubility at 20 h,[6],< 1 µM
CCc1nnc(-c2ccc(-c3ccccc3)nc2)n1-c1cccc(C#N)c1C (atropisomer R),AUC,[7],875 ng·h/mL
same,CLint scaled,[2],787 mL/min/kg
same,Cmax,[8],141 ng/mL
same,CLint scaled,[9],162 mL/min/kg
same,AUC,[10],522 ng·h/mL
same,Cmax,[11],319 ng/mL
same,half-life,[12],0.22 h
same,logD,[3],3
same,clearance,[13],67 mL/min/kg
same,half-life,[14],2.4 h
same,AUC,[15],235 ng·h/mL
same,bioavailability,[16],23%
same,Papp,[17],35.4 ×10⁻⁶ cm/s
same,Vd,[18],3.4 L/kg
same,CLint scaled,[5],55 mL/min/kg
same,solubility,[6],95 µM
same,Vd,[19],1 L/kg
same,bioavailability,[20],32%
same,clearance,[21],21 mL/min/kg
same,AUC,[22],248 ng·h/mL
Cc1nnc(-c2ccc(-c3ccncc3)cc2)n1-c1ccccc1F,IC50,[1],5.9 µM
CCc1nnc(-c2ccc(-c3ccccc3)cc2)n1-c1cccc(C(=O)OC)c1C,IC50,[1],5.1 µM
Cc1nnc(-c2ccc(-c3ccccn3)cc2)n1-c1ccccc1F,IC50,[23],1.6 µM
same,IC50,[1],0.86 µM
CCc1nnc(-c2ccc(-c3ccccc3)cc2)n1-c1cccc(COC)c1C,IC50,[1],2.4 µM
CCc1nnc(-c2ccc(-c3ccccc3)cc2)n1-c1cccc(C(F)(F)F)c1C,inhibition,[24],38%
same,IC50,[1],> 10 µM
CCc1nnc(-c2ccc(-c3ccccc3)nc2)n1-c1ccccc1F,solubility at 20 h,[6],31 µM
CCc1nnc(-c2ccc(-c3ccccc3)cc2)n1-c1cccc(C(N)=O)c1C,IC50,[1],3.9 µM
CCc1nnc(-c2ccc(-c3ccccc3)cc2)n1-c1ccccc1F,solubility at 20 h,[6],< 1 µM
CCc1nnc(-c2ccc(-c3ccccc3)nc2)n1-c1cccc(C#N)c1C (atropisomer S),solubility at 20 h,[6],94 µM
CCc1nnc(-c2ccc(-c3ccccc3)nc2)n1-c1cccc(C#N)c1C,Kp,[25],0.7
same,Papp A→B at 2 h,[4],29.6 ×10⁻⁶ cm/s
same,solubility,[6],98 µM
CCc1nnc(N2CCC(c3ccccc3)CC2)n1-c1ccccc1F,IC50,[1],3.7 µM
CCc1nnc(N2CCN(c3ccccc3)CC2)n1-c1ccccc1F,IC50,[1],2.6 µM
CCc1nnc(-c2ccc(-c3ccccc3)cc2)n1-c1cccc(Br)c1C,IC50,[1],2.2 µM
CCc1nnc(C2CCN(c3ccccc3)CC2)n1-c1ccccc1F,IC50,[1],6.6 µM
CCc1nnc(-c2ccc(-c3ccccc3)cc2)n1-c1cccc(N(C)C)c1C,IC50,[1],3.1 µM
